The text below walks through data of ChEMBL document CHEMBL3352034, “Therapeutic potential of targeting the oncogenic SHP2 phosphatase” (J Med Chem, 2014).

For orientation: inhibition means how much of the control response was suppressed. What is called IC50 is the concentration that inhibits the measured activity by half.

Activity calls are given as the source filed them. The calls are words filed in the database; no cut-off is given here.

The species entered for experiment [1] is Mus musculus. Kind of experiment: Anticancer activity against mouse 32D cells bearing wild-type KIT assessed as ligand dependent growth inhibition at 1 to 5 uM measured after 6 hrs. In kind it is functional, cell-based. Put shortly:
(§1)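 32D myeloid cells retrovirally transduced with WT KIT or KITD814V and sorted on EGFP. Starved 6–8 h in IMDM/0.2% BSA without serum or growth factors. Plated at 5×10^4 cells in triplicate in IMDM/10% FBS, with 10 ng/mL IL-3 for WT KIT and no growth factors for KITD814V, ± inhibitor. Cultured 48 h, pulsed 6 h with 1.0 μCi [3H]thymidine, CPM counted. Four independent experiments.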

Experiment [2] is filed under the species Mus musculus. Kind of experiment: Anticancer activity against mouse 32D cells bearing KITD814V mutant assessed as ligand dependent growth inhibition at 5 uM measured after 6 hrs. The class given is functional, cell-based. To be noted: in the assay text read “ligand independent” for “ligand dependent”. Put shortly:
as §1

Experiment [3] has as its target Receptor-type tyrosine-protein phosphatase epsilon (Homo sapiens, UniProt P23469). Briefly: Inhibition of PTPepsilon (unknown origin).
Experiment [4] has as its target Receptor-type tyrosine-protein phosphatase alpha (Homo sapiens, UniProt P18433). Kind of experiment: Inhibition of PTPalpha (unknown origin).
Experiment [5] concerns NCI-H1975. Briefly: Anticancer activity against human NCI-H1975 cells after 2 days by MTT assay. In kind it is functional, cell-based. Put shortly:
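H1975 NSCLC cells in RPMI-1640 with 10% FBS at 37 °C, 5% CO2. 3×10^3 cells/well, treated 2 days in RPMI-1640 with 0.5% FBS. MTT at 50 μg/mL for 3–4 h, formazan dissolved in DMSO, OD read at 540 nm. Media-only wells used for background. IC50 from dose–response.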
A general note: Tetrazolium assays rely on reduction of a dye to a coloured formazan, in cell work by metabolically active cells.

Experiment [6] addresses T1, Tyrosine-protein phosphatase non-receptor type 11 (Homo sapiens) (UniProt Q06124).
T1 sequence (whole entry): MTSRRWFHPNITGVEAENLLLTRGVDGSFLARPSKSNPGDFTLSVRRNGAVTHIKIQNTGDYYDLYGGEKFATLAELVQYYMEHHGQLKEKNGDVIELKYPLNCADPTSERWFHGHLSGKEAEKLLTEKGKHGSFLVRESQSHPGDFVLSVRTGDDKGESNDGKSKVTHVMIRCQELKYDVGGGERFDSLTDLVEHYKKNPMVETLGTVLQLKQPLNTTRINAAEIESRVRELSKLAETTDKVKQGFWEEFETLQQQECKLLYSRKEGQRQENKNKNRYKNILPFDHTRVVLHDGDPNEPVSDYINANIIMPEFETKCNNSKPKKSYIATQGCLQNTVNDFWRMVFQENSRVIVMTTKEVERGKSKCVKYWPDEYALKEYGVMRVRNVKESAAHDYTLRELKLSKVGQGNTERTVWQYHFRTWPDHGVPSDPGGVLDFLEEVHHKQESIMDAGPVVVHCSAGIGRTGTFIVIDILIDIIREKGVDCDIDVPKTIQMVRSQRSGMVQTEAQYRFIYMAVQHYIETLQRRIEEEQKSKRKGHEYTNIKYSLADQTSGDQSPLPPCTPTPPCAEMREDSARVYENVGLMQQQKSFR
Briefly: Inhibition of SHP2 in human NCI-H1975 cells assessed as reduction in EGF-induced Erk1/2 phosphorylation after 60 mins by immunoblot analysis. In kind it is cell-based. In a few lines: (§2)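 H1975 cells serum-starved overnight, treated with vehicle or compound for 3 h, then left unstimulated or stimulated with 5 ng/mL EGF for 60 min. Lysates resolved by SDS-PAGE and immunoblotted for paxillin pY118 and phospho-Erk1/2.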
On the technique in general: A western blot detects proteins with antibodies after separation by electrophoresis.

For experiment [7], the target named is T1, Tyrosine-protein phosphatase non-receptor type 11 (Homo sapiens). Briefly: Inhibition of SHP2 dephosphorylation activity in human NCI-H1975 cells assessed as increase in paxillin (pY118) phosphorylation after 60 mins by immunoblot analysis. The class given is cell-based. In a few lines: as §2
Experiment [8] shares this target. Kind of experiment: Inhibition of SHP2 in human NCI-H1975 cells assessed as reduction in EGF-induced Erk1/2 phosphorylation at 2 uM after 60 mins by immunoblot analysis. In kind it is cell-based. Put shortly: as §2
The target is the same in experiment [9]. Briefly: Inhibition of SHP2 dephosphorylation activity in human NCI-H1975 cells assessed as increase in paxillin (pY118) phosphorylation at 2 uM after 60 mins by immunoblot analysis. In kind it is cell-based. The arrangement: Activity: scale not given: the % may be the effect or the level left. Put shortly: as §2
Experiment [10] shares this target. Briefly: Inhibition of SHP2 in human NCI-H1975 cells assessed as reduction in EGF-induced Erk1/2 phosphorylation after 60 mins by immunoblot analysis in presence of SHP2 siRNA. In kind it is cell-based. In a few lines:
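H1975 cells transfected with SHP2 or scrambled siRNA using Lipofectamine 2000 for 6 h, then recovered in RPMI1640 with 10% FBS. Serum-starved overnight, treated with compound for 3 h, stimulated with 5 ng/mL EGF for 60 min. Phospho-Erk1/2 measured by immunoblot.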

The test system of experiment [11] is NCI-H1975. Briefly: Effect on PMA-induced Erk1/2 phosphorylation in human NCI-H1975 cells at 0.5 to 2 uM after 30 mins by immunoblot analysis. The class given is functional, cell-based.
Another experiment deals with SK-BR-3. Kind of experiment: Anticancer activity against human SKBR3 cells assessed as growth inhibition at 3 uM measured within 24 hrs by matrigel assay. In kind it is functional, cell-based. In a few lines: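 About 300000 SKBR3 cells seeded into 150 μL growth factor reduced Matrigel. Three dishes per condition received medium containing DMSO vehicle or compound. Colonies imaged every 24 h under a stereo microscope. Cross-sectional area of individual colonies measured from the images.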

For experiment [12], the target named is T1, Tyrosine-protein phosphatase non-receptor type 11 (Homo sapiens). Briefly: Inhibition of SHP2 in human SKBR3 cells assessed as inhibition of total Erk1/2 phosphorylation level at 1 to 10 uM measured after 4 days by matrigel assay. In kind it is cell-based. To be noted: SK-BR-3. In a few lines:
(§3)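 SKBR3 cells grown in Matrigel with vehicle or compound (1 to 10 μM), three dishes per condition. After 4 days cells recovered from Matrigel and lysed in PLC buffer with protease inhibitors. Total and phospho Erk1/2 and Akt detected by SDS-PAGE immunoblot.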

Experiment [13] shares this target. Briefly: Inhibition of SHP2 in human SKBR3 cells assessed as inhibition of total Akt phosphorylation level at 1 to 10 uM measured after 4 days by matrigel assay. To be noted: SK-BR-3. In kind it is cell-based. Put shortly: as §3
The species named for experiment [14] is Mus musculus. Briefly: Anticancer activity against mouse 32D cells bearing KITD814V mutant assessed as ligand dependent growth inhibition at 1 uM measured after 6 hrs. In kind it is functional, cell-based. To be noted: in the assay text read “ligand independent” for “ligand dependent”. In a few lines: as §1
Experiment [15] has as its system Bone marrow cell. Kind of experiment: Reduction in growth of C57BL/6 mouse Bone marrow cell bearing KITD814V mutant at 1 uM after 6 hrs. The class given is functional, cell-based.
Experiment [16] has as its system Bone marrow cell. Briefly: Reduction in growth of C57BL/6 mouse Bone marrow cell bearing KITD814V mutant at 5 uM after 6 hrs. In kind it is functional, cell-based.
For experiment [17], the target named is Mast/stem cell growth factor receptor Kit (Homo sapiens) (UniProt P10721). Kind of experiment: Effect on wild type KIT (unknown origin) expressed in serum starved mouse 32D cells assessed as effect on Erk1/2 activation at 1 to 5 uM measured after 2 hrs by immunoblot analysis. The class given is cell-based. Put shortly: (§4)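 Sorted 32D cells expressing WT KIT or KITD814V, starved of serum and growth factors for 6 h. Treated with compound for 2 h, then lysed in NP-40 buffer with phosphatase and protease inhibitors. Equal protein amounts immunoblotted for phospho and total Akt and Erk1/2, ECL detection. Two independent experiments.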
Mast/stem cell growth factor receptor Kit (Homo sapiens), sequence (P10721 whole entry): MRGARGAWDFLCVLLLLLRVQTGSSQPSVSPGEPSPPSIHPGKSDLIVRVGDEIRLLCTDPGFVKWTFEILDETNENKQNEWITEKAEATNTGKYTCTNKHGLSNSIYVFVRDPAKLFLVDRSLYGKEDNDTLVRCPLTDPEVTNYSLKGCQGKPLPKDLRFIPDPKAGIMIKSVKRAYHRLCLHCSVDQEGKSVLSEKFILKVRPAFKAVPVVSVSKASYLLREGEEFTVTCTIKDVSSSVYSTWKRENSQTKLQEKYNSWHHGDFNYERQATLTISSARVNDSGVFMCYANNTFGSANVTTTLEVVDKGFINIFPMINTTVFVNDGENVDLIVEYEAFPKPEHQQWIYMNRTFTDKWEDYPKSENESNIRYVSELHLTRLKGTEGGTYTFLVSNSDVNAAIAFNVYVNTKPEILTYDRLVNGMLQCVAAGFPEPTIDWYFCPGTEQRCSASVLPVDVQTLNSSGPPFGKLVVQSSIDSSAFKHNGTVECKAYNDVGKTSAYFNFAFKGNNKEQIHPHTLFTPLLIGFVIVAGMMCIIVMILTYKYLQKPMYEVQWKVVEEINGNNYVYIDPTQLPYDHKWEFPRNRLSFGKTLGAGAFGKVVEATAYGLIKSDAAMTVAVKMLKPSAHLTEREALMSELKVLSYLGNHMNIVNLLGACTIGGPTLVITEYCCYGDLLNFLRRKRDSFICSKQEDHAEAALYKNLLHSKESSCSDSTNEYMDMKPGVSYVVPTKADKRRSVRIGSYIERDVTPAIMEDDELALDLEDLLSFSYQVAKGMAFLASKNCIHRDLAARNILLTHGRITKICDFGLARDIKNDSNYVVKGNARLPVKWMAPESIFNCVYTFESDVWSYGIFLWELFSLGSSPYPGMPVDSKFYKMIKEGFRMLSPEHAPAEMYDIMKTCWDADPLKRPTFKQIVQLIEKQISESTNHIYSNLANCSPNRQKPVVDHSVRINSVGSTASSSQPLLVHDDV

For experiment [18] the target is unchanged. Kind of experiment: Inhibition of KIT D814V mutant (unknown origin) expressed in serum starved mouse 32D cells assessed as inhibition of total Erk1/2 activation at 1 to 5 uM measured after 2 hrs by immunoblot analysis. In kind it is cell-based. In a few lines: as §4
For experiment [19] the target is unchanged. Kind of experiment: Effect on wild type KIT (unknown origin) expressed in serum starved mouse 32D cells assessed as effect on Akt activation at 1 to 5 uM measured after 2 hrs by immunoblot analysis. The class given is cell-based. In a few lines:
as §4

Experiment [20] shares this target. Briefly: Inhibition of KIT D814V mutant (unknown origin) expressed in serum starved mouse 32D cells assessed as inhibition of Akt activation at 1 to 5 uM measured after 2 hrs by immunoblot analysis. In kind it is cell-based. In a few lines: as §4
The target in experiment [21] is T2, Tyrosine-protein phosphatase non-receptor type 11 (Homo sapiens, UniProt Q06124).
T2 sequence (Q06124 whole entry): T1 sequence (whole entry)
Briefly: Inhibition of SHP2 (unknown origin) using p-nitrophenyl phosphate substrate by microplate spectrophotometry.

Receptor-type tyrosine-protein phosphatase epsilon, sequence (P23469 whole entry): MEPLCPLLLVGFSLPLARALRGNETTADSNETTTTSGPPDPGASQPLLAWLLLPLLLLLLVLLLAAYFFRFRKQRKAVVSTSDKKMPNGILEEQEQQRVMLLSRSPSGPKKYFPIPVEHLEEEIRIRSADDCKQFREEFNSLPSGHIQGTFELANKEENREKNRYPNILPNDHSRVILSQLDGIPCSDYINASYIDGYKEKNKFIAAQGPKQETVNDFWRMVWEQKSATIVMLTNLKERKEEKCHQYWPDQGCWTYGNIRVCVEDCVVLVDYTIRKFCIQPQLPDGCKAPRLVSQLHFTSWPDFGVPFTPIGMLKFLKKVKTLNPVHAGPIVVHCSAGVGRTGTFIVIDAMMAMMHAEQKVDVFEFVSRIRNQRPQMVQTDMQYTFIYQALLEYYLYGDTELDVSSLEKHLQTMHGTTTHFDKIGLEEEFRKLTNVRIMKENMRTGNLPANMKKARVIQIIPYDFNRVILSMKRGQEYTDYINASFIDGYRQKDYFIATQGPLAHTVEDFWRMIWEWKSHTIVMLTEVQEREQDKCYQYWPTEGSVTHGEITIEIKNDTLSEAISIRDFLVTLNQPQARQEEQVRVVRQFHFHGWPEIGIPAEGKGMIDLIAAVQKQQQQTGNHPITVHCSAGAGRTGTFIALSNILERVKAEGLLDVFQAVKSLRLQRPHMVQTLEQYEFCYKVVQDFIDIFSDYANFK
Receptor-type tyrosine-protein phosphatase alpha, sequence (P18433 whole entry): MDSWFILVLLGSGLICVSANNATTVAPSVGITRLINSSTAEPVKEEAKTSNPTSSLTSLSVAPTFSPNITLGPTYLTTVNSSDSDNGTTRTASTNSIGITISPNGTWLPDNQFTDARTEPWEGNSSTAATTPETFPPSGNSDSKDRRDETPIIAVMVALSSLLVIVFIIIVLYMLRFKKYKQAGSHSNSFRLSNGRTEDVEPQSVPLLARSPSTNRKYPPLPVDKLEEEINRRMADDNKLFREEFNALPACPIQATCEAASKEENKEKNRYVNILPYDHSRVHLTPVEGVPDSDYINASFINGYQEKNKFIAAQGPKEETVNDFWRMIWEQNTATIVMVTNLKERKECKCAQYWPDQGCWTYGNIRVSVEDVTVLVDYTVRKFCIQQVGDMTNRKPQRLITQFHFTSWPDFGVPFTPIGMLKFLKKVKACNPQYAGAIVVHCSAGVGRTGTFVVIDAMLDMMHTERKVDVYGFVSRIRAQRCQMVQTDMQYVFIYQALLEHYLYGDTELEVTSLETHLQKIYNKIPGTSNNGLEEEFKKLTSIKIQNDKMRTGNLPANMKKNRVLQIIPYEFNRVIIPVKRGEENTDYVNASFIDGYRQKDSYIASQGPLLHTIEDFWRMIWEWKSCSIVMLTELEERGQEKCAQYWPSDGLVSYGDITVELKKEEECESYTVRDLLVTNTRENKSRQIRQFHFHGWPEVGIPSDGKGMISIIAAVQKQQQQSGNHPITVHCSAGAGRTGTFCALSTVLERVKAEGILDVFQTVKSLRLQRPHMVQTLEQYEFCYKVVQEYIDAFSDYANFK

As for `Cn1c(-c2ccccc2)c(-c2cn(CCC(=O)Nc3ccc(-c4ccccc4)cc3)nn2)c2cc(C(=O)O)c(O)cc21`, the inhibition entry in the experiment filed under Mus musculus [1] is “inactive”. For the same molecule, in the experiment listed under Mus musculus [2], the inhibition entry was “Active”.

In the case of `Cn1c(-c2cccc(NC(=O)C(=O)Nc3ccc(-c4ccsc4)cc3)c2)c(I)c2cc(C(=O)O)c(O)cc21`, the IC50 was greater than 20 µM in experiment [3]; greater than 100 µM in experiment [4]; 170 nM in the experiment on NCI-H1975 [5] (NCI-H1975, 48 h). For the same molecule, the inhibition entry in the experiment with NCI-H1975 [5] was “Dose-dependent effect”; in experiment [6], “Dose-dependent effect”; in experiment [7], “Dose-dependent effect”; in experiment [8], 40%; in experiment [18] it was “Dose-dependent effect”; in experiment [20] it was “Dose-dependent effect”. Further, in experiment [9], the Activity stood at 30%. Further, the inhibition entry (in experiment [10]; in the experiment filed under Mus musculus [1]; in experiment [17]; in experiment [19]) was “inactive” each time. Moreover, the result with NCI-H1975 [11] was inactive. Further, the inhibition result (in the experiment on SK-BR-3; in experiment [12]; in experiment [13]; in the experiment filed under Mus musculus [2]; in the experiment filed under Mus musculus [14]; in the experiment with Bone marrow cell [15]) was “Active” in each case. In addition, in the experiment with Bone marrow cell [16], the inhibition entry is “Active”.

Consider `CCCN(CC1CC1)C(=O)CCC(=O)Nc1cccc(-c2c(I)c3cc(C(=O)O)c(O)cc3n2C)c1`, for which, in experiment [21], the IC50 was greater than 20 µM.

As for `Cn1c(-c2cccc(NC(=O)C(=O)O)c2)c(I)c2cc(C(=O)O)c(O)cc21`, the inhibition entry in experiment [8] and in experiment [9] was “inactive” throughout.
